Data set [1] in a line: Toxicity in brine shrimp larvae. In kind it is organism-based. The settings on record: artemia, in vivo.
In the next data set the test system is A549. Briefly: Cytotoxicity against human A549 cells after 7 days. In kind it is functional. The settings on record: A549, 168 h, read-out: ED50 (the source's name). The procedure, abridged:
(§1)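 This was a seven-day in vitro cytotoxicity test run under standard protocols on three solid tumor lines: A-549 (human lung carcinoma), MCF-7 (human breast carcinoma) and HT-29 (human colon adenocarcinoma). Adriamycin was the positive control.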

A further data set relates to HT-29. Briefly: Cytotoxicity against human HT-29 cells after 7 days. The following applies: HT-29, 168 h, read-out: ED50 (the source's name). In kind it is functional. The procedure, abridged:
as §1

In data set [2] the test system is Agrobacterium tumefaciens. Briefly: Antitumor activity against Agrobacterium tumefaciens-induced crown gall tumors in potato by disk test relative to control. In kind it is functional. The procedure, abridged:
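Crown gall tumors on potato discs were scored, and the read-out was % inhibition relative to control. The assay was run in-house.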

A further data set relates to MCF7. Briefly: Cytotoxicity against human MCF7 cells after 7 days. In kind it is functional. The settings on record: MCF7, 168 h, read-out: ED50 (the source's name). The procedure, abridged:
as §1

Each structure is given as a SMILES string. In brackets after ≈: the same amount, converted by molar mass.

Usually LC50 stands for the concentration lethal to half of the exposed cells or organisms. As a reminder, the T/C is the ratio of treated to control. `Oc1cccc(CCCCCCCCCCCCc2ccccc2)c1` registered an LC50 in data set [1] of 1.37 µg/mL (≈ 4.05 µM). The EC50 in the data set on A549 was found to be 1.85 µg/mL (≈ 5.46 µM); with HT-29 it was 2.62 µg/mL (≈ 7.74 µM); in the data set on MCF7, 2.09 µg/mL (≈ 6.17 µM). The compound further registered a T/C in data set [2] of 39%.
`Oc1cccc(CCCCCCCCCCc2ccccc2)c1` yielded an LC50 in data set [1] of 0.45 µg/mL (≈ 1.45 µM). For the same compound, the EC50 with A549 was found to be 35 µg/mL (≈ 113 µM); in the data set with HT-29 it was 28.6 µg/mL (≈ 92.1 µM); in the data set on MCF7, 7.76 µg/mL (≈ 25 µM). Also, the T/C in data set [2] came to 54%.
In data set [1], `Oc1cc(O)cc(CCCCCCCCCCc2ccccc2)c1` came in with an LC50 of 0.47 µg/mL (≈ 1.44 µM). In addition, the results for the EC50 with A549, in the data set with HT-29 and with MCF7 were 3.49 µg/mL (≈ 10.7 µM), 3.24 µg/mL (≈ 9.92 µM) and 2.69 µg/mL (≈ 8.24 µM), respectively. The T/C in data set [2] was found to be 62%.
Turning to `O=C(O)c1c(O)cccc1CCCCCCCCCCCCc1ccccc1`, the LC50 in data set [1] was 1.24 µg/mL (≈ 3.24 µM). In addition, the EC50 was 15 µg/mL (≈ 39.2 µM) in the data set on A549, 2.98 µg/mL (≈ 7.79 µM) in the data set with HT-29 and 3.06 µg/mL (≈ 8 µM) in the data set on MCF7. For the same compound, the T/C in data set [2] came to 61%.
Compound `CC(=O)c1c(O)cc(O)cc1CCCCCCCCCCc1ccccc1` returned an LC50 in data set [1] of 0.18 µg/mL (≈ 0.488 µM). In addition, the figures for the EC50 with A549, in the data set with HT-29 and in the data set on MCF7 were 3.22 µg/mL (≈ 8.74 µM), 4.47 µg/mL (≈ 12.1 µM) and 2.87 µg/mL (≈ 7.79 µM), respectively. The T/C in data set [2] came to 30%.
In the same order, the values of `Oc1cc(O)cc(CCCCCCCCCCCCc2ccccc2)c1` are 0.33 µg/mL (≈ 0.931 µM), 3.26 µg/mL (≈ 9.2 µM), 2.87 µg/mL (≈ 8.1 µM), 1.84 µg/mL (≈ 5.19 µM) and 45%.
As to `COc1ccc(-c2coc3cc(O)cc(O)c3c2=O)cc1` [BIOCHANIN], the LC50 in data set [1] was 107 µg/mL (≈ 376 µM). In addition, the figures for the EC50 in the data set on A549, in the data set with HT-29 and in the data set on MCF7 were 19.8 µg/mL (≈ 69.5 µM), 28.4 µg/mL (≈ 99.8 µM) and 5.49 µg/mL (≈ 19.3 µM), respectively. In data set [2], the T/C stood at 54%.
For `CCCCCCCCCCCCCCCc1cc(O)cc(O)c1` [CARDOL], the LC50 in data set [1] was 7.65 µg/mL (≈ 23.9 µM). The EC50 in the data set with A549 is 2.37 µg/mL (≈ 7.39 µM); in the data set with HT-29, 3.25 µg/mL (≈ 10.1 µM); with MCF7, 2.41 µg/mL (≈ 7.52 µM). For the same compound, in data set [2], the T/C stood at 41%.
Regarding `COc1cccc2c1C(=O)c1c(O)c3c(c(O)c1C2=O)C[C@@](O)(C(=O)CO)C[C@@H]3O[C@H]1C[C@H](N)[C@H](O)[C@H](C)O1` [DOXORUBICIN], the figures for the EC50 in the data set on A549, in the data set with HT-29 and in the data set on MCF7 were 0.00148 µg/mL (≈ 0.00272 µM), 0.00669 µg/mL (≈ 0.0123 µM) and 0.147 µg/mL (≈ 0.27 µM), respectively.
In data set [1], `COc1ccc(-c2coc3cc(O)ccc3c2=O)cc1` [FORMONONETIN] yielded an LC50 of 22.7 µg/mL (≈ 84.6 µM). Moreover, the EC50 amounted to 2.87 µg/mL (≈ 10.7 µM) with A549, 6.43 µg/mL (≈ 24 µM) in the data set on HT-29 and 1.96 µg/mL (≈ 7.31 µM) in the data set on MCF7. In addition, the T/C in data set [2] was 79%.
In turn, `Oc1cccc(CCCCCCCCC[C@H](O)c2ccccc2)c1` [KNEGLOMERATANOL] showed an LC50 in data set [1] of 0.21 µg/mL (≈ 0.643 µM). The values for the EC50 in the data set with A549, in the data set on HT-29 and in the data set on MCF7 were 5.99 µg/mL (≈ 18.3 µM), 9.33 µg/mL (≈ 28.6 µM) and 2.32 µg/mL (≈ 7.11 µM), respectively. In addition, the T/C in data set [2] amounted to 29%.
The compound `CC(=O)c1c(O)cc(O)cc1CCCCCCCCc1ccccc1` [KNEGLOMERATANONE A] returned an LC50 in data set [1] of 0.37 µg/mL (≈ 1.09 µM). Further, the results for the EC50 in the data set with A549, in the data set with HT-29 and with MCF7 were 3.89 µg/mL (≈ 11.4 µM), 18.8 µg/mL (≈ 55.3 µM) and 3.44 µg/mL (≈ 10.1 µM), respectively. For the same compound, the T/C in data set [2] is 38%.
Take `CCCCCCCCCCCCCc1cc(O)cc(O)c1C(C)=O` [KNEGLOMERATANONE B]: the LC50 in data set [1] stood at 1.92 µg/mL (≈ 5.74 µM). Also, the EC50 with A549 worked out at 2.3 µg/mL (≈ 6.88 µM); in the data set with HT-29, 6.56 µg/mL (≈ 19.6 µM); in the data set with MCF7, 1.12 µg/mL (≈ 3.35 µM). In data set [2], this compound registered a T/C of 38%.

Values taken from ChEMBL document CHEMBL1149048, “Kneglomeratanol, kneglomeratanones A and B, and related bioactive compounds from Knema glomerata” (J Nat Prod, 1994).
